Converted amounts (≈) assume the structure as drawn.
Key:
Format in all cases: functional
Candida tropicalis [1] = test: Antifungal activity against Candida tropicalis ATCC 200956 after 24 hrs by visually and spectrophotometric analysis; conditions: ATCC 200956, 24 h
Procedure, shortened: (§1)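 Read-out is MIC90 in μg/mL, scored at 24 h both by eye and spectrophotometrically. The panel is Candida isolates that earlier reports describe as amphotericin B-resistant, with amphotericin B run alongside as the reference drug.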

Clavispora lusitaniae [2] = test: Antifungal activity against Candida lusitaniae ATCC 60247 after 24 hrs by visually and spectrophotometric analysis; conditions: ATCC 60247, 24 h; procedure, shortened: as §1
Clavispora lusitaniae [3] = test: Antifungal activity against Candida lusitaniae ATCC 24348 after 24 hrs by visually and spectrophotometric analysis; conditions: ATCC 24348, 24 h; procedure, shortened: as §1
Clavispora lusitaniae [4] = test: Antifungal activity against Candida lusitaniae ATCC 200953 after 24 hrs by visually and spectrophotometric analysis; procedure, shortened: as §1
Clavispora lusitaniae [5] = test: Antifungal activity against Candida lusitaniae ATCC 200952 after 24 hrs by visually and spectrophotometric analysis; procedure, shortened: as §1
Clavispora lusitaniae [6] = test: Antifungal activity against Candida lusitaniae ATCC 200951 after 24 hrs by visually and spectrophotometric analysis; procedure, shortened: as §1
Clavispora lusitaniae [7] = test: Antifungal activity against Candida lusitaniae ATCC 200950 after 24 hrs by visually and spectrophotometric analysis; conditions: ATCC 200950, 24 h; procedure, shortened: as §1
Candida albicans [8] = test: Antifungal activity against Candida albicans ATCC 200955 after 24 hrs by visually and spectrophotometric analysis; conditions: ATCC 200955, 24 h
Procedure, shortened: (§2)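 Endpoint is MIC90, in μg/mL, read at 24 h by both visual inspection and spectrophotometry.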

Nakaseomyces glabratus [9] = test: Antifungal activity against fluconazole-resistant Candida glabrata DSY2271 increase expressing of CgCDR2 genes after 24 hrs by visually and spectrophotometric analysis; conditions: DSY2271, 24 h; procedure, shortened: as §2
Nakaseomyces glabratus [10] = test: Antifungal activity against fluconazole-resistant Candida glabrata DSY2254 increase expressing of CgCDR1 and CgCDR2 genes after 24 hrs by visually and spectrophotometric analysis; conditions: DSY2254, 24 h; procedure, shortened: as §2
Nakaseomyces glabratus [11] = test: Antifungal activity against fluconazole-resistant Candida glabrata DSY756 increase expressing of CgCDR1, CgCDR2, and CgSNQ2 genes after 24 hrs by visually and spectrophotometric analysis; conditions: DSY756, 24 h; procedure, shortened: as §2
Nakaseomyces glabratus [12] = test: Antifungal activity against fluconazole-resistant Candida glabrata DSY754 increase expressing of CgCDR1 gene after 24 hrs by visually and spectrophotometric analysis; conditions: DSY754, 24 h; procedure, shortened: as §2
Nakaseomyces glabratus [13] = test: Antifungal activity against fluconazole-resistant Candida glabrata DSY530 increase expressing of CgCDR1 gene after 24 hrs by visually and spectrophotometric analysis; conditions: DSY530, 24 h; procedure, shortened: as §2
Candida albicans [14] = test: Antifungal activity against fluconazole-resistant Candida albicans DSY751 harboring ERG11 gene mutant and increase expressing of MDR1 gene after 24 hrs by visually and spectrophotometric analysis; conditions: DSY751, 24 h; procedure, shortened: as §2
Candida albicans [15] = test: Antifungal activity against fluconazole-resistant Candida albicans DSY775 harboring ERG11 gene mutant and increase expressing of CDR1 and CDR2 genes after 24 hrs by visually and spectrophotometric analysis; conditions: DSY775, 24 h; procedure, shortened: as §2
Candida albicans [16] = test: Antifungal activity against fluconazole-resistant Candida albicans DSY735 expressing high level of CDR1 and CDR2 genes after 24 hrs by visually and spectrophotometric analysis; conditions: DSY735, 24 h; procedure, shortened: as §2
Candida albicans [17] = test: Antifungal activity against fluconazole-resistant Candida albicans DSY292 harboring ERG11 gene mutant and increase expressing of MDR1 gene after 24 hrs by visually and spectrophotometric analysis; conditions: DSY292, 24 h; procedure, shortened: as §2
Candida albicans [18] = test: Antifungal activity against fluconazole-resistant Candida albicans DSY348 harboring ERG11 gene mutant and increase expressing of CDR1 and CDR2 genes after 24 hrs by visually and spectrophotometric analysis; conditions: DSY348, 24 h; procedure, shortened: as §2
Candida albicans [19] = test: Antifungal activity against fluconazole-resistant Candida albicans DSY289 harboring ERG11 gene mutant and increase expressing of CDR1 and CDR2 genes after 24 hrs by visually and spectrophotometric analysis; conditions: DSY289, 24 h; procedure, shortened: as §2
Candida albicans [20] = test: Antifungal activity against fluconazole-resistant Candida albicans DSY296 harboring ERG11 gene mutant and increase expressing of CDR1 and CDR2 genes after 24 hrs by visually and spectrophotometric analysis; conditions: DSY296, 24 h; procedure, shortened: as §2
Candida albicans [21] = test: Antifungal activity against fluconazole-resistant Candida albicans DSY284 harboring ERG11 gene mutant and increase expressing of CDR1 and CDR2 genes after 24 hrs by visually and spectrophotometric analysis; conditions: DSY284, 24 h; procedure, shortened: as §2
Nakaseomyces glabratus [22] = test: Antifungal activity against wild type Candida glabrata after 24 hrs by visually and spectrophotometric analysis
Kluyveromyces marxianus = test: Antifungal activity against wild type Candida kefyr after 24 hrs by visually and spectrophotometric analysis
Candida tropicalis [23] = test: Antifungal activity against wild type Candida tropicalis after 24 hrs by visually and spectrophotometric analysis
Candida parapsilosis = test: Antifungal activity against wild type Candida parapsilosis ATCC 34136 after 24 hrs by visually and spectrophotometric analysis; conditions: Lodderomyces parapsilosis, ATCC 34136, 24 h
Pichia kudriavzevii = test: Antifungal activity against wild type Candida krusei ATCC 14243 after 24 hrs by visually and spectrophotometric analysis; conditions: ATCC 14243, 24 h
[24] = tested on: Meyerozyma guilliermondii; test: Antifungal activity against wild type Candida guilliermondii after 24 hrs by visually and spectrophotometric analysis
Candida albicans [25] = test: Antifungal activity against wild type Candida albicans ATCC 60193 after 24 hrs by visually and spectrophotometric analysis; conditions: ATCC 60193, 24 h

SMILES | MIC90 (Candida tropicalis [1]) | MIC90 (Clavispora lusitaniae [2]) | MIC90 (Clavispora lusitaniae [3]) | MIC90 (Clavispora lusitaniae [4]) | MIC90 (Clavispora lusitaniae [5]) | MIC90 (Clavispora lusitaniae [6]) | MIC90 (Clavispora lusitaniae [7]) | MIC90 (Nakaseomyces glabratus [9]) | MIC90 (Nakaseomyces glabratus [10]) | MIC90 (Nakaseomyces glabratus [11]) | MIC90 (Nakaseomyces glabratus [12]) | MIC90 (Nakaseomyces glabratus [13]) | MIC90 (Candida albicans [14]) | MIC90 (Candida albicans [15]) | MIC90 (Candida albicans [16]) | MIC90 (Candida albicans [17]) | MIC90 (Candida albicans [18]) | MIC90 (Candida albicans [19]) | MIC90 (Candida albicans [20]) | MIC90 (Candida albicans [21]) | further results
C/C=C/CNC(=N)NCCCCCCCCN1CCCCCCOc2ccccc2CNC(=N)NC1=O.O=C(O)C(F)(F)F | 10 µg/mL | 5 µg/mL | 5 µg/mL | 5 µg/mL | 5 µg/mL | 5 µg/mL | 5 µg/mL | 36 µg/mL | 40 µg/mL | 36 µg/mL | 40 µg/mL | 36 µg/mL | 10 µg/mL | 10 µg/mL | 5 µg/mL | 10 µg/mL | 5 µg/mL | 5 µg/mL | 10 µg/mL | 9 µg/mL | MIC90 (Candida albicans [8]): 5 µg/mL; MIC90 (Nakaseomyces glabratus [22]): 16 µg/mL; MIC90 (Kluyveromyces marxianus): 2 µg/mL; MIC90 (Candida tropicalis [23]): 1 µg/mL; MIC90 (Candida parapsilosis): 2 µg/mL; MIC90 (Pichia kudriavzevii): 4 µg/mL; MIC90 [24]: 2 µg/mL; MIC90 (Candida albicans [25]): 4 µg/mL
C/C=C/CNC(=N)NCCCCCCCCN1CCCCOC(=O)CCNC(=N)NC1=O.O=C(O)C(F)(F)F | 16 µg/mL | 4 µg/mL | 4 µg/mL | 8 µg/mL | 4 µg/mL | 4 µg/mL | 8 µg/mL | 64 µg/mL | 128 µg/mL | 128 µg/mL | 64 µg/mL | 64 µg/mL | 16 µg/mL | 16 µg/mL | 8 µg/mL | 16 µg/mL | 8 µg/mL | 8 µg/mL | 16 µg/mL | 16 µg/mL | MIC90 (Candida albicans [8]): 8 µg/mL; MIC90 (Nakaseomyces glabratus [22]): 64 µg/mL; MIC90 (Kluyveromyces marxianus): 32 µg/mL; MIC90 (Candida tropicalis [23]): 32 µg/mL; MIC90 (Candida parapsilosis): 32 µg/mL; MIC90 (Pichia kudriavzevii): 64 µg/mL; MIC90 [24]: 32 µg/mL; MIC90 (Candida albicans [25]): 32 µg/mL
C/C=C/CNC(=N)NCCCCCCCCN1CCCCCCCCNC(=N)NC1=O |  |  |  |  |  |  |  |  |  |  |  |  |  |  |  |  |  |  |  |  | MIC50 (Nakaseomyces glabratus [22]): 20 µg/mL (≈ 45.9 µM); MIC50 (Candida tropicalis [23]): 1.25 µg/mL (≈ 2.87 µM); MIC50 (Candida parapsilosis): 5 µg/mL (≈ 11.5 µM); MIC50 (Pichia kudriavzevii): 5 µg/mL (≈ 11.5 µM); MIC50 (Candida albicans [25]): 2.5 µg/mL (≈ 5.74 µM)
C[C@@H]1[C@H](O)[C@@H](C)/C=C/C=C/C=C/C=C/C=C/C=C/C=C/[C@H](O[C@@H]2O[C@H](C)[C@@H](O)[C@H](N)[C@@H]2O)C[C@@H]2O[C@](O)(C[C@@H](O)C[C@@H](O)[C@H](O)CC[C@@H](O)C[C@@H](O)CC(=O)O[C@H]1C)C[C@H](O)[C@H]2C(=O)O [AMPHOTERICIN B] | 8 µg/mL (≈ 8.66 µM) | 0.125 µg/mL (≈ 0.135 µM) | 0.125 µg/mL (≈ 0.135 µM) | 1 µg/mL (≈ 1.08 µM) | 2 µg/mL (≈ 2.16 µM) | 1 µg/mL (≈ 1.08 µM) | 1 µg/mL (≈ 1.08 µM) |  |  |  |  |  |  |  |  |  |  |  |  |  | MIC90 (Candida albicans [8]): 2 µg/mL (≈ 2.16 µM)
OC(Cn1cncn1)(Cn1cncn1)c1ccc(F)cc1F [FLUCONAZOLE] |  |  |  |  |  |  |  | 64 µg/mL (≈ 209 µM) | 128 µg/mL (≈ 418 µM) | 128 µg/mL (≈ 418 µM) | 64 µg/mL (≈ 209 µM) | 64 µg/mL (≈ 209 µM) | 256 µg/mL (≈ 836 µM) | 128 µg/mL (≈ 418 µM) | 64 µg/mL (≈ 209 µM) | 64 µg/mL (≈ 209 µM) | 32 µg/mL (≈ 104 µM) | 256 µg/mL (≈ 836 µM) | 128 µg/mL (≈ 418 µM) | 256 µg/mL (≈ 836 µM) | MIC90 (Nakaseomyces glabratus [22]): 16 µg/mL (≈ 52.2 µM); MIC90 (Kluyveromyces marxianus): 1 µg/mL (≈ 3.27 µM); MIC90 (Candida tropicalis [23]): 2 µg/mL (≈ 6.53 µM); MIC90 (Candida parapsilosis): 0.5 µg/mL (≈ 1.63 µM); MIC90 (Pichia kudriavzevii): 256 µg/mL (≈ 836 µM); MIC90 [24]: 4 µg/mL (≈ 13.1 µM); MIC90 (Candida albicans [25]): 2 µg/mL (≈ 6.53 µM)
C[C@@H](c1ncncc1F)[C@](O)(Cn1cncn1)c1ccc(F)cc1F [VORICONAZOLE] |  |  |  |  |  |  |  | 0.125 µg/mL (≈ 0.358 µM) | 2 µg/mL (≈ 5.73 µM) | 4 µg/mL (≈ 11.5 µM) | 2 µg/mL (≈ 5.73 µM) | 0.5 µg/mL (≈ 1.43 µM) | 0.25 µg/mL (≈ 0.716 µM) | 8 µg/mL (≈ 22.9 µM) | 2 µg/mL (≈ 5.73 µM) | 2 µg/mL (≈ 5.73 µM) | 0.25 µg/mL (≈ 0.716 µM) | 8 µg/mL (≈ 22.9 µM) | 8 µg/mL (≈ 22.9 µM) | 4 µg/mL (≈ 11.5 µM) | 

— ChEMBL document CHEMBL2429728, “Novel Macrocyclic Amidinoureas: Potent Non-Azole Antifungals Active against Wild-Type and Resistant Candida Species” (2013)
